Assay results taken from ChEMBL document CHEMBL1156906, “Synthesis and structure-activity relationship of botryllamides that block the ABCG2 multidrug transporter” (Bioorg Med Chem Lett, 2010).

Molecular target: T1, Broad substrate specificity ATP-binding cassette transporter ABCG2 (Homo sapiens, UniProt Q9UNQ0)
T1 sequence (Q9UNQ0 whole entry): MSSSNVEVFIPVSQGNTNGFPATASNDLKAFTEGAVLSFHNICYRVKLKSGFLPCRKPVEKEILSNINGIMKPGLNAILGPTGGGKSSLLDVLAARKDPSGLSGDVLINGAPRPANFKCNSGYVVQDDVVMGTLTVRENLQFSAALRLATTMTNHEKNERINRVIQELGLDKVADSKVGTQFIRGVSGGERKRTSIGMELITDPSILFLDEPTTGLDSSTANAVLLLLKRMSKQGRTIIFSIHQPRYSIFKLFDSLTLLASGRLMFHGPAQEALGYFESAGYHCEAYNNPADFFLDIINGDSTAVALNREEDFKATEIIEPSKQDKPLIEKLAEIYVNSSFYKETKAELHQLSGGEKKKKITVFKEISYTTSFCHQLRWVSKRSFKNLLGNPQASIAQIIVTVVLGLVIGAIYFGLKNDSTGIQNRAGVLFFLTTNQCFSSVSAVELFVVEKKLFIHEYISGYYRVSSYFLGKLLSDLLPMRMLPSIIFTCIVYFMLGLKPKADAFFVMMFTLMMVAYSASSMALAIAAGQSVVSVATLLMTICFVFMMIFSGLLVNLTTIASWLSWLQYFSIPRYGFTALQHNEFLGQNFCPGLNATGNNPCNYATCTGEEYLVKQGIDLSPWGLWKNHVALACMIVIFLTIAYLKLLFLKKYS
Test: Inhibition of ABCG2 expressed in human NCI-H460/MX20 cells assessed as accumulation of ABCG2 substrate pheophorbide-A
Type: cell-based
Procedure, shortened: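 Cell-based assay in cells overexpressing ABCG2, measuring intracellular accumulation of the fluorescent ABCG2 substrate pheophorbide-a. Medium removed and cells washed with PBS before reading intracellular fluorescence. […] IC50 reported ± SD.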

Compound | IC50 [µM]
COC(Cc1ccc(O)cc1)C(=O)N/C=C/c1ccc(O)cc1 (configuration not stated) | > 100
CO/C(=C\c1ccc(O)c(O)c1)C(=O)N/C=C/c1ccc(O)cc1 | 18.8
CO/C(=C\c1ccc(O)cc1)C(=O)NCC(O)c1ccc(O)cc1 (configuration not stated) | > 100
CO/C(=C\c1cc(Br)c(O)c(Br)c1)C(=O)N/C=C/c1ccc(OC(C)=O)cc1 | 23.2
CO/C(=C\c1ccc(O)cc1)C(=O)NCCc1ccc(O)cc1 | 25.2
CO/C(=C\c1ccccc1)C(=O)N/C=C/c1ccc(O)cc1 | 15.4
CO/C(=C\c1ccc(OCc2ccccc2)cc1)C(=O)N/C=C/c1ccc(O)cc1 | > 100
CO/C(=C\c1ccc(O)cc1)C(=O)O | > 100
CO/C(=C\c1cc(Br)c(O)c(Br)c1)C(=O)N/C=C/c1ccc(O)cc1 | 11.1
O=C(/C=C/c1ccc(O)cc1)N/C=C/c1ccc(O)cc1 | > 100
CO/C(=C\c1ccc(OC)cc1)C(=O)N/C=C/c1ccc(O)cc1 | 6.4
COC(Cc1ccc(O)cc1)C(=O)NCCc1ccc(O)cc1 (configuration not stated) | > 100
